What all share (type): functional
For test [1], the system named is Mycobacterium tuberculosis. In words: Antimycobacterial activity against patient derived INH/RIF resistance Mycobacterium tuberculosis isolate 1 incubated for 7 days by MTT-based broth microdilution assay. The conditions noted are these: isolate 1, 168 h. In short, it runs like this:
(§1)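 Drug-resistant clinical isolates from Lisbon patients (2008–2009) grown in MB7H9 + 10% OADC at 37 °C to OD600 0.8, diluted to ~10^5 cells/mL; equal volume added to 2-fold serial compound dilutions. Plates sealed, 7 days at 37 °C, then MTT to final 2.5% overnight; MIC = lowest concentration with no colour change; triplicate.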
In general terms: Dilution methods test growth across graded concentrations, often in twofold steps.

Test [2] concerns Mycobacterium tuberculosis. Briefly: Antimycobacterial activity against patient derived INH/RIF resistance Mycobacterium tuberculosis isolate 2 incubated for 7 days by MTT-based broth microdilution assay. The conditions noted are these: isolate 2, 168 h. In short, it runs like this:
as §1

The subject of test [3] is Mycobacterium tuberculosis. In words: Antimycobacterial activity against patient derived extreme drug resistance Mycobacterium tuberculosis isolate 3 incubated for 7 days by MTT-based broth microdilution assay. The conditions noted are these: isolate 3, 168 h. In short, it runs like this:
as §1

In brackets after ≈: the same amount, converted by molar mass.

In general, MIC90 refers to the lowest concentration that inhibits either 90% of growth or 90% of the strains tested, depending on the study. The low end stands for higher susceptibility, the high end for lower susceptibility.

In the case of `Cc1ccc(Nc2nc(-c3cc(C(=O)Nc4ccccc4)no3)cs2)cc1`, the MIC90 in test [1] came to 2 µg/mL (≈ 5.31 µM); in test [2], 1 µg/mL (≈ 2.66 µM); in test [3], 2 µg/mL (≈ 5.31 µM).

Regarding `Cc1ccc(Nc2nc(-c3cc(C(=O)Nc4ccccn4)no3)cs2)cc1`, the MIC90 was 2 µg/mL (≈ 5.3 µM) in test [1], 1 µg/mL (≈ 2.65 µM) in test [2] and 2 µg/mL (≈ 5.3 µM) in test [3].

Values taken from ChEMBL document CHEMBL4038332, “Substituted N-Phenyl-5-(2-(phenylamino)thiazol-4-yl)isoxazole-3-carboxamides Are Valuable Antitubercular Candidates that Evade Innate Efflux Machinery” (J Med Chem, 2017).
